Type in all cases: functional
Experiment [1] concerns Staphylococcus aureus. In words: Antibacterial activity against Staphylococcus aureus NCTC 6571 at 4 mg/ml by hole plate method. The conditions noted are these: for zone of inhibition at 4000 µg/mL: read-out: IZ. Put shortly: (§1)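 Hole-plate assay on bioassay plates seeded with the test organism. Compounds at 4 mg/ml in 7:3 DMSO/H2O were loaded into wells and incubated overnight at 37 °C. Inhibition zone diameters were then measured.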

Experiment [2] concerns Escherichia coli. Briefly: Antibacterial activity against Escherichia coli X580 at 4 mg/ml by hole plate method. The conditions noted are these: for zone of inhibition at 4000 µg/mL: read-out: IZ. Put shortly:
as §1

For experiment [3], the system named is Escherichia coli. In words: Antibacterial activity against Escherichia coli X580 at 4 mg/ml by hole plate method relative to cephalosporin C. The gist of the method:
(§2)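 Hole-plate diffusion: compound solutions at 4 mg/ml (7:3 DMSO/H2O) were placed in wells and incubated overnight at 37 °C. Inhibition zone diameters were measured, and potency was expressed as zone size per mg/ml relative to standards prepared with cephalosporin C.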

In experiment [4] the test system is Escherichia coli. Briefly: Antibacterial activity against Escherichia coli X580 by serial dilution. Put shortly: (§3)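 MIC estimated by serial dilution of compound, each dilution assayed by the hole-plate method (overnight, 37 °C). The end point is the dilution at which no inhibition zone is obtained.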
In experiment [5] the test system is Staphylococcus aureus. In words: Antibacterial activity against Staphylococcus aureus NCTC 6571 at 4 mg/ml by hole plate method relative to cephalosporin C. Put shortly:
as §2

In experiment [6] the test system is Staphylococcus aureus. In words: Antibacterial activity against Staphylococcus aureus NCTC 6571 by serial dilution. Put shortly: as §3

In brackets after ≈: the same amount, converted by molar mass. Activity calls are given as the source filed them. The calls are words filed in the database; no cut-off is given here.

As to `CCCNC(=O)C(C)(C)C(O)c1ccccc1` (centres undefined), the outcome with Staphylococcus aureus [1] and in the experiment with Escherichia coli [2] was inactive.
With `C=CCNC(=O)C(C)(C)C(O)CCCCCCC` (centres undefined), the outcome in the experiment on Staphylococcus aureus [1] was inactive. The Activity in the experiment on Escherichia coli [3] stood at 0.01 millimeter/mg/ml. The zone of inhibition at 4000 µg/mL with Escherichia coli [2] stood at 22 mm. Moreover, the MIC in the experiment with Escherichia coli [4] was 1000 µg/mL (≈ 3920 µM).
For the compound `C=CCNC(=O)C(C)(C)C(O)CCCCc1ccccc1` (racemic), the zone of inhibition at 4000 µg/mL in the experiment with Staphylococcus aureus [1] stood at 17 mm; in the experiment on Escherichia coli [2], 23 mm. Moreover, the Activity in the experiment with Escherichia coli [3] worked out at 0.01 millimeter/mg/ml; with Staphylococcus aureus [5], 0.08 millimeter/mg/ml. Also, the MIC in the experiment with Staphylococcus aureus [6] turned out to be 4000 µg/mL (≈ 13800 µM); in the experiment with Escherichia coli [4], 500 µg/mL (≈ 1730 µM).
Take `CC(C)(C(N)=O)C(O)/C=C/c1ccccc1` (centres undefined): the outcome in the experiment on Staphylococcus aureus [1] and in the experiment on Escherichia coli [2] was inactive.
With `C/C(=C/C=C/c1ccccc1)C(O)C(C)(C)C(N)=O` (centres undefined), the zone of inhibition at 4000 µg/mL in the experiment on Staphylococcus aureus [1] came out at 14 mm; with Escherichia coli [2] it was 28 mm. Further, the Activity in the experiment with Escherichia coli [3] turned out to be 0.03 millimeter/mg/ml; in the experiment with Staphylococcus aureus [5], 0.05 millimeter/mg/ml. The MIC against Escherichia coli [4] came out at 1000 µg/mL (≈ 3860 µM).
As for `CC(C)(C(=O)NCc1ccccc1)C(O)c1ccccc1` (centres undefined), in the experiment with Staphylococcus aureus [1], the result was inactive. The Activity in the experiment on Escherichia coli [3] is 0.005 millimeter/mg/ml. In addition, the zone of inhibition at 4000 µg/mL in the experiment with Escherichia coli [2] is 17 mm. In the experiment on Escherichia coli [4], this compound registered an MIC of 500 µg/mL (≈ 1760 µM).
Take `C=CCNC(=O)C(C)(C)C(O)c1ccccc1/C=C/c1ccccc1` (centres undefined): the zone of inhibition at 4000 µg/mL in the experiment with Staphylococcus aureus [1] was 14 mm; with Escherichia coli [2] it was 20 mm. Moreover, the Activity with Escherichia coli [3] was determined as 0.01 millimeter/mg/ml; in the experiment with Staphylococcus aureus [5], 0.06 millimeter/mg/ml. Further, inhibition of growth against Escherichia coli [4] (MIC) required 500 µg/mL (≈ 1490 µM).
Consider `C=CCNC(=O)C(C)(C)C(O)Cc1ccccc1` (centres undefined), for which the outcome with Staphylococcus aureus [1] and with Escherichia coli [2] was inactive.
On to `C=CCNC(=O)C(C)(C)C1(O)CCCCC1`, for which the result with Staphylococcus aureus [1] and in the experiment with Escherichia coli [2] was inactive.
Turning to `CC(C)(C(=O)NCc1ccc(Br)cc1)C(O)c1ccccc1` (centres undefined), the result in the experiment on Staphylococcus aureus [1] and in the experiment on Escherichia coli [2] was inactive.
Consider `C#CCNC(=O)C(C)(C)C(O)c1ccccc1` (centres undefined), for which the outcome in the experiment on Staphylococcus aureus [1] was inactive. This compound also displayed an Activity with Escherichia coli [3] of 0.003 millimeter/mg/ml. Moreover, in the experiment on Escherichia coli [2], the zone of inhibition at 4000 µg/mL is 15 mm.
Take `C=CCNC(=O)C(C)(C)C(O)c1ccccc1` (racemic): the result in the experiment with Staphylococcus aureus [1] and in the experiment with Escherichia coli [2] was inactive.

The term MIC denotes the lowest concentration that inhibits growth of the organism. Lower therefore signals greater potency.

These data come from ChEMBL document CHEMBL1155014, “On the antibiotic activity of oxazolomycin” (2008).
